In one test the target is Glucagon receptor (Rattus norvegicus, UniProt P30082). Kind of test: Glucagon receptor binding measured as 50% inhibitory concentration. In short, it runs like this: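 Membranes (50 µg protein) were taken from the livers of male Sprague Dawley rats (200-250 g), purified on a sucrose gradient. […] Nonspecific binding was defined with excess unlabeled peptide and subtracted. Run in triplicate, repeated twice.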

Test [1] addresses Adenylate cyclase (Rattus norvegicus) (UniProt D4A3N4+P26770+Q04400+P26769+Q03343+P40146+Q8CFM9+P21932). Kind of test: Adenylate cyclase activity measured as percentage stimulation. Set-up: concentration or dose not given beside the values. Type of test: protein assay.
The target of the next test is Adenylate cyclase. Kind of test: Adenylate cyclase activity measured as 50% inhibitory concentration. Type of test: protein assay.

Where a SMILES comes first, the peptide text is derived from it. Bridges are numbered along the chain shown (N, C = ends).

Chain of Glucagon receptor (P30082 whole entry): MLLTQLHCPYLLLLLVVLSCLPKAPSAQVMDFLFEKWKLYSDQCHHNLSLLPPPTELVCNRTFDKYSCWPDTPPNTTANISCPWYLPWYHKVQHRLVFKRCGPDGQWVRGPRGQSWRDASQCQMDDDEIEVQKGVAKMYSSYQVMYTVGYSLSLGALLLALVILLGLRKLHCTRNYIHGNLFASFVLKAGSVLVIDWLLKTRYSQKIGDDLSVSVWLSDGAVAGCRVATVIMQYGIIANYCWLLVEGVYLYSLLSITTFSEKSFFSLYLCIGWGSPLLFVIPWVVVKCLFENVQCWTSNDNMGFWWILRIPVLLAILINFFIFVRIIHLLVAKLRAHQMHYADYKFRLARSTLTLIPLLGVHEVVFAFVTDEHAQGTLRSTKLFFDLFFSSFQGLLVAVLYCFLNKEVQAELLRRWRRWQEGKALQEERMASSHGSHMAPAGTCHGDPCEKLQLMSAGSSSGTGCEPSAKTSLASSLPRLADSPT

One may read the IC50 as the concentration needed to halve the response being measured. In turn, `CSCC[C@H](NC(=O)[C@H](CC(C)C)NC(=O)[C@H](Cc1c[nH]c2ccccc12)NC(=O)[C@H](CCC(N)=O)NC(=O)[C@@H](NC(=O)[C@H](Cc1ccccc1)NC(=O)[C@H](CC(=O)O)NC(=O)[C@H](CCC(N)=O)NC(=O)[C@H](C)NC(=O)[C@H](CCCNC(=N)N)NC(=O)[C@H](CCCNC(=N)N)NC(=O)[C@H](CO)NC(=O)[C@H](CC(=O)O)NC(=O)[C@H](CC(C)C)NC(=O)[C@H](Cc1ccc(O)cc1)NC(=O)[C@H](CCCCN)NC(=O)[C@@H]1CCC(=O)NCCCC[C@H](NC(=O)[C@H](Cc2ccccc2)NC(=O)[C@@H](NC(=O)CNC(=O)[C@H](CCC(N)=O)NC(=O)[C@H](CO)NC(=O)[C@@H](N)Cc2cnc[nH]2)[C@@H](C)O)C(=O)N[C@@H](CO)C(=O)N[C@@H](CC(=O)O)C(=O)N[C@@H](Cc2ccc(O)cc2)C(=O)N1)C(C)C)C(=O)N[C@@H](CC(N)=O)C(=O)N[C@H](C(=O)O)[C@@H](C)O` (H-HSQGTFKSDYEKYLDSRRAQDFVQWLMNT-OH; lactam 7-11) had an IC50 at Glucagon receptor of 0.0136 µM.

What is called EC50 is the concentration that produces a half-maximal response. Regarding `CSCC[C@H](NC(=O)[C@H](CC(C)C)NC(=O)[C@H](Cc1c[nH]c2ccccc12)NC(=O)[C@H](CCC(N)=O)NC(=O)[C@@H](NC(=O)[C@H](Cc1ccccc1)NC(=O)[C@H](CC(=O)O)NC(=O)[C@H](CCC(N)=O)NC(=O)[C@H](C)NC(=O)[C@H](CCCN=C(N)N)NC(=O)[C@H](CCCN=C(N)N)NC(=O)[C@H](CO)NC(=O)[C@H](CC(=O)O)NC(=O)[C@H](CC(C)C)NC(=O)[C@H](Cc1ccc(O)cc1)NC(=O)[C@H](CCCCN)NC(=O)[C@@H]1CCC(=O)NCCCC[C@H](NC(=O)[C@H](Cc2ccccc2)NC(=O)[C@@H](NC(=O)CNC(=O)[C@H](CCC(N)=O)NC(=O)[C@H](CO)NC(=O)[C@@H](N)Cc2c[nH]cn2)[C@@H](C)O)C(=O)N[C@@H](CO)C(=O)N[C@@H](CC(=O)O)C(=O)N[C@@H](Cc2ccc(O)cc2)C(=O)N1)C(C)C)C(=O)N[C@@H](CC(N)=O)C(=O)N[C@H](C(=O)O)[C@@H](C)O` (H-HSQGTFKSDYEKYLDSRRAQDFVQWLMNT-OH; lactam 7-11), in test [1], the Activity is 17%. Also, the EC50 on Adenylate cyclase was determined as 0.047 µM.

`CSCC[C@H](NC(=O)[C@H](CC(C)C)NC(=O)[C@H](Cc1c[nH]c2ccccc12)NC(=O)[C@H](CCC(N)=O)NC(=O)[C@@H](NC(=O)[C@H](Cc1ccccc1)NC(=O)[C@H](CC(=O)O)NC(=O)[C@H](CCC(N)=O)NC(=O)[C@H](C)NC(=O)[C@H](CCCN=C(N)N)NC(=O)[C@H](CCCN=C(N)N)NC(=O)[C@H](CO)NC(=O)[C@H](CC(=O)O)NC(=O)[C@H](CC(C)C)NC(=O)[C@@H]1CCC(=O)NCCCC[C@H](NC(=O)[C@H](CO)NC(=O)[C@@H](NC(=O)[C@H](Cc2ccccc2)NC(=O)[C@@H](NC(=O)CNC(=O)[C@H](CCC(N)=O)NC(=O)[C@H](CO)NC(=O)[C@@H](N)Cc2c[nH]cn2)[C@@H](C)O)[C@@H](C)O)C(=O)N[C@@H](Cc2ccc(O)cc2)C(=O)N[C@@H](CO)C(=O)N[C@@H](CCCCN)C(=O)N1)C(C)C)C(=O)N[C@@H](CC(N)=O)C(=O)N[C@H](C(=O)O)[C@@H](C)O` (H-HSQGTFTSKYSKELDSRRAQDFVQWLMNT-OH; lactam 9-13): the IC50 on Glucagon receptor stood at 0.652 µM. In test [1], this molecule registered an Activity of 19%. In addition, the EC50 on Adenylate cyclase was 0.023 µM.

Turning to `CSCC[C@H](NC(=O)[C@H](CC(C)C)NC(=O)[C@H](Cc1c[nH]c2ccccc12)NC(=O)[C@H](CCC(N)=O)NC(=O)[C@@H](NC(=O)[C@H](Cc1ccccc1)NC(=O)[C@@H]1CCC(=O)NCCCC[C@H](NC(=O)[C@H](CO)NC(=O)[C@H](CC(=O)O)NC(=O)[C@H](CC(C)C)NC(=O)[C@H](Cc2ccc(O)cc2)NC(=O)[C@H](CCCCN)NC(=O)[C@H](CO)NC(=O)[C@H](Cc2ccc(O)cc2)NC(=O)[C@H](CC(=O)O)NC(=O)[C@H](CO)NC(=O)[C@@H](NC(=O)[C@H](Cc2ccccc2)NC(=O)[C@@H](NC(=O)CNC(=O)[C@H](CCC(N)=O)NC(=O)[C@H](CO)NC(=O)[C@@H](N)Cc2c[nH]cn2)[C@@H](C)O)[C@@H](C)O)C(=O)N[C@@H](CCCN=C(N)N)C(=O)N[C@@H](C)C(=O)N[C@@H](CCC(N)=O)C(=O)N1)C(C)C)C(=O)N[C@@H](CC(N)=O)C(=O)N[C@H](C(=O)O)[C@@H](C)O`, the 50% inhibitory concentration (IC50) at Glucagon receptor came to 0.00024 µM. In test [1], this molecule had an Activity of 98%. The EC50 on Adenylate cyclase was determined as 0.00027 µM.

On Glucagon receptor, `CSCC[C@H](NC(=O)[C@H](CC(C)C)NC(=O)[C@H](Cc1c[nH]c2ccccc12)NC(=O)[C@H](CCC(N)=O)NC(=O)[C@@H](NC(=O)[C@H](Cc1ccccc1)NC(=O)[C@H](CC(=O)O)NC(=O)[C@H](CCC(N)=O)NC(=O)[C@H](C)NC(=O)[C@H](CCCN=C(N)N)NC(=O)[C@H](CCCN=C(N)N)NC(=O)[C@H](CO)NC(=O)[C@H](CC(=O)O)NC(=O)[C@H](CC(C)C)NC(=O)[C@H](Cc1ccc(O)cc1)NC(=O)[C@H](CCCCN)NC(=O)[C@H](CO)NC(=O)[C@H](Cc1ccc(O)cc1)NC(=O)[C@H](CC(=O)O)NC(=O)[C@H](CO)NC(=O)[C@H](CS)NC(=O)[C@H](Cc1ccccc1)NC(=O)[C@@H](NC(=O)CNC(=O)[C@H](CCC(N)=O)NC(=O)[C@H](CS)NC(=O)[C@@H](N)Cc1c[nH]cn1)[C@@H](C)O)C(C)C)C(=O)N[C@@H](CC(N)=O)C(=O)N[C@H](C(=O)O)[C@@H](C)O` (H-HCQGTFCSDYSKYLDSRRAQDFVQWLMNT-OH) yielded an IC50 of 0.0056 µM.

In the case of `CSCC[C@H](NC(=O)[C@H](CC(C)C)NC(=O)[C@H](Cc1c[nH]c2ccccc12)NC(=O)[C@H](CCC(N)=O)NC(=O)[C@@H](NC(=O)[C@H](Cc1ccccc1)NC(=O)[C@H](CC(=O)O)NC(=O)[C@H](CCC(N)=O)NC(=O)[C@H](C)NC(=O)[C@H](CCCNC(=N)N)NC(=O)[C@H](CCCNC(=N)N)NC(=O)[C@H](CO)NC(=O)[C@H](CC(=O)O)NC(=O)[C@H](CC(C)C)NC(=O)[C@H](Cc1ccc(O)cc1)NC(=O)[C@H](CS)NC(=O)[C@H](CO)NC(=O)[C@H](Cc1ccc(O)cc1)NC(=O)[C@H](CC(=O)O)NC(=O)[C@H](CO)NC(=O)[C@H](CS)NC(=O)[C@H](Cc1ccccc1)NC(=O)[C@@H](NC(=O)CNC(=O)[C@H](CCC(N)=O)NC(=O)[C@H](CO)NC(=O)[C@@H](N)Cc1cnc[nH]1)[C@@H](C)O)C(C)C)C(=O)N[C@@H](CC(N)=O)C(=O)N[C@H](C(=O)O)[C@@H](C)O` (H-HSQGTFCSDYSCYLDSRRAQDFVQWLMNT-OH), the IC50 on Glucagon receptor came to 0.0064 µM.

At Glucagon receptor, `CSCC[C@H](NC(=O)[C@H](CC(C)C)NC(=O)[C@H](Cc1c[nH]c2ccccc12)NC(=O)[C@H](CCC(N)=O)NC(=O)[C@@H](NC(=O)[C@H](Cc1ccccc1)NC(=O)[C@H](CC(=O)O)NC(=O)[C@H](CCC(N)=O)NC(=O)[C@H](C)NC(=O)[C@H](CCCN=C(N)N)NC(=O)[C@H](CCCN=C(N)N)NC(=O)[C@H](CO)NC(=O)[C@H](CC(=O)O)NC(=O)[C@H](CC(C)C)NC(=O)[C@H](Cc1ccc(O)cc1)NC(=O)[C@H](CCCCN)NC(=O)[C@H](CO)NC(=O)[C@H](Cc1ccc(O)cc1)NC(=O)[C@@H]1CSSC[C@H](NC(=O)[C@H](CCC(N)=O)NC(=O)[C@H](CO)NC(=O)[C@@H](N)Cc2c[nH]cn2)C(=O)N[C@@H]([C@@H](C)O)C(=O)N[C@@H](Cc2ccccc2)C(=O)N[C@@H]([C@@H](C)O)C(=O)N[C@@H](CO)C(=O)N1)C(C)C)C(=O)N[C@@H](CC(N)=O)C(=O)N[C@H](C(=O)O)[C@@H](C)O` (H-HSQCTFTSCYSKYLDSRRAQDFVQWLMNT-OH; disulfide 4-9) returned an IC50 of 0.0845 µM. The Activity in test [1] was determined as 7.5%. Further, on Adenylate cyclase, the EC50 amounted to 0.295 µM.

On Glucagon receptor, `CSCC[C@H](NC(=O)[C@H](CC(C)C)NC(=O)[C@H](Cc1c[nH]c2ccccc12)NC(=O)[C@H](CCC(N)=O)NC(=O)[C@@H](NC(=O)[C@H](Cc1ccccc1)NC(=O)[C@H](CC(=O)O)NC(=O)[C@H](CCC(N)=O)NC(=O)[C@H](C)NC(=O)[C@H](CCCN=C(N)N)NC(=O)[C@H](CCCN=C(N)N)NC(=O)[C@H](CO)NC(=O)[C@H](CC(=O)O)NC(=O)[C@H](CC(C)C)NC(=O)[C@H](Cc1ccc(O)cc1)NC(=O)[C@H](CCCCN)NC(=O)[C@H](CO)NC(=O)[C@H](Cc1ccc(O)cc1)NC(=O)[C@H](CC(=O)O)NC(=O)[C@H](CO)NC(=O)[C@@H]1CSSC[C@H](NC(=O)[C@@H](N)Cc2c[nH]cn2)C(=O)N[C@@H](CCC(N)=O)C(=O)NCC(=O)N[C@@H]([C@@H](C)O)C(=O)N[C@@H](Cc2ccccc2)C(=O)N1)C(C)C)C(=O)N[C@@H](CC(N)=O)C(=O)N[C@H](C(=O)O)[C@@H](C)O` (H-HCQGTFCSDYSKYLDSRRAQDFVQWLMNT-OH; disulfide 2-7) yielded an IC50 of 0.101 µM. The Activity in test [1] came out at 23%. Moreover, the 50% effective concentration (EC50) on Adenylate cyclase was 9.2 µM.

As for `CSCC[C@H](NC(=O)[C@H](CC(C)C)NC(=O)[C@H](Cc1c[nH]c2ccccc12)NC(=O)[C@H](CCC(N)=O)NC(=O)[C@@H](NC(=O)[C@H](Cc1ccccc1)NC(=O)[C@H](CC(=O)O)NC(=O)[C@H](CCC(N)=O)NC(=O)[C@H](C)NC(=O)[C@H](CCCN=C(N)N)NC(=O)[C@H](CCCN=C(N)N)NC(=O)[C@H](CO)NC(=O)[C@H](CC(=O)O)NC(=O)[C@H](CC(C)C)NC(=O)[C@H](Cc1ccc(O)cc1)NC(=O)[C@H](CCCCN)NC(=O)[C@H](CO)NC(=O)[C@H](Cc1ccc(O)cc1)NC(=O)[C@H](CS)NC(=O)[C@H](CO)NC(=O)[C@@H](NC(=O)[C@H](Cc1ccccc1)NC(=O)[C@@H](NC(=O)[C@H](CS)NC(=O)[C@H](CCC(N)=O)NC(=O)[C@H](CO)NC(=O)[C@@H](N)Cc1c[nH]cn1)[C@@H](C)O)[C@@H](C)O)C(C)C)C(=O)N[C@@H](CC(N)=O)C(=O)N[C@H](C(=O)O)[C@@H](C)O` (H-HSQCTFTSCYSKYLDSRRAQDFVQWLMNT-OH), at Glucagon receptor, the IC50 came to 0.0036 µM. In addition, the Activity in test [1] worked out at 18%. This molecule also had an EC50 at Adenylate cyclase of 0.295 µM.

For the origin of these results see ChEMBL document CHEMBL1134594 (J Med Chem, 2001).
